Experiments:
Format in all cases: functional
SW-620 = test: Growth inhibition of human SW620 cells at 10 uM relative to control; details: values are per cent of control
Summary of the method: (§1)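 Single-dose NCI human tumour cell line screen, run by the NIH. Percent inhibition of cell line growth was calculated by comparison with untreated samples.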

cells [1] = details: Homo sapiens, Cancer cell lines
MDA-MB-231 = test: Growth inhibition of human MDA-MB-231 cells at 10 uM relative to control; details: values are per cent of control
Summary of the method: (§2)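 Single-dose preliminary screen in the NCI human cancer cell line panel, run by the NIH. Percent inhibition of cell line growth was calculated by comparison with untreated samples.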

NCI-H226 = test: Growth inhibition of human NCI-H226 cells at 10 uM relative to control; details: values are per cent of control; summary of the method: as §2
KM12 = test: Growth inhibition of human KM12 cells at 10 uM relative to control; details: values are per cent of control; summary of the method: as §2
HCT-15 = test: Growth inhibition of human HCT15 cells at 10 uM relative to control; details: values are per cent of control; summary of the method: as §2
HT-29 = test: Growth inhibition of human HT-29 cells at 10 uM relative to control; details: values are per cent of control; summary of the method: as §2
NCI-H23 = test: Growth inhibition of human NCI-H23 cells at 10 uM relative to control; details: values are per cent of control; summary of the method: as §2
SF-295 = test: Growth inhibition of human SF295 cells at 10 uM relative to control; details: values are per cent of control; summary of the method: as §2
[2] = Growth inhibition of human Hs 578T cells at 10 uM relative to control; details: values are per cent of control; summary of the method: as §2
cells [3] = details: Homo sapiens, Cancer cell lines; remark: listed apart in the source
MDA-MB-435 = test: Growth inhibition of human MDA-MB-435 cells at 10 uM relative to control; details: values are per cent of control; summary of the method: as §2
HCT-116 = test: Growth inhibition of human HCT116 cells at 10 uM relative to control; details: values are per cent of control; summary of the method: as §2
cells [4] = details: Homo sapiens, Cancer cell lines; remark: listed apart in the source
Malme-3M = test: Growth inhibition of human MALME-3M cells at 10 uM relative to control; details: values are per cent of control; summary of the method: as §2
[5] = Growth inhibition of human RPMI8266 cells at 10 uM relative to control; details: values are per cent of control; summary of the method: as §2
NCI-H522 = test: Growth inhibition of human NCI-H522 cells at 10 uM relative to control; details: values are per cent of control; summary of the method: as §2
CAKI-1 = test: Growth inhibition of human Caki1 cells at 10 uM relative to control; details: values are per cent of control; summary of the method: as §2
M14 = test: Growth inhibition of human M14 cells at 10 uM relative to control; details: values are per cent of control; summary of the method: as §2
OVCAR-4 = test: Growth inhibition of human OVCAR4 cells at 10 uM relative to control; details: values are per cent of control; summary of the method: as §2
786-0 = test: Growth inhibition of human 786-0 cells at 10 uM relative to control; details: values are per cent of control; summary of the method: as §2
SN12C = test: Growth inhibition of human SN12C cells at 10 uM relative to control; details: values are per cent of control; summary of the method: as §2
COLO 205 = test: Growth inhibition of human COLO205 cells at 10 uM relative to control; details: values are per cent of control; summary of the method: as §2
CCRF-CEM = test: Growth inhibition of human CCRF-CEM cells at 10 uM relative to control; details: values are per cent of control; summary of the method: as §2
cells [6] = details: Homo sapiens, Cancer cell lines; remark: listed apart in the source
SK-MEL-2 = test: Growth inhibition of human SK-MEL-2 cells at 10 uM relative to control; details: values are per cent of control; summary of the method: as §2
HCC 2998 = test: Growth inhibition of human HCC2998 cells at 10 uM relative to control; details: values are per cent of control; summary of the method: as §2
SK-OV-3 = test: Growth inhibition of human SKOV3 cells at 10 uM relative to control; details: values are per cent of control; summary of the method: as §2
EKVX = test: Growth inhibition of human EKVX cells at 10 uM relative to control; details: values are per cent of control; summary of the method: as §2
cells [7] = details: Homo sapiens, Cancer cell lines; remark: listed apart in the source
OVCAR-8 = test: Growth inhibition of human OVCAR8 cells at 10 uM relative to control; details: values are per cent of control; summary of the method: as §2
MCF7 = test: Growth inhibition of human MCF7 cells at 10 uM relative to control; details: values are per cent of control; summary of the method: as §2
BT-549 = test: Growth inhibition of human BT549 cells at 10 uM relative to control; details: values are per cent of control; summary of the method: as §2
U-251 = test: Growth inhibition of human U251 cells at 10 uM relative to control; details: values are per cent of control; summary of the method: as §1
T47D = test: Growth inhibition of human T47D cells at 10 uM relative to control; details: values are per cent of control; summary of the method: as §1
UACC-62 = test: Growth inhibition of human UACC62 cells at 10 uM relative to control; details: values are per cent of control; summary of the method: as §1
SNB-75 = test: Growth inhibition of human SNB75 cells at 10 uM relative to control; details: values are per cent of control; summary of the method: as §1
DU-145 = test: Growth inhibition of human DU145 cells at 10 uM relative to control; details: values are per cent of control; summary of the method: as §2
A498 = test: Growth inhibition of human A498 cells at 10 uM relative to control; details: values are per cent of control; summary of the method: as §2
LOX IMVI = test: Growth inhibition of human LOXIMVI cells at 10 uM relative to control; details: values are per cent of control; summary of the method: as §2
IGROV-1 = test: Growth inhibition of human IGROV1 cells at 10 uM relative to control; details: values are per cent of control; summary of the method: as §2
TK-10 = test: Growth inhibition of human TK10 cells at 10 uM relative to control; details: values are per cent of control; summary of the method: as §1
ACHN = test: Growth inhibition of human ACHN cells at 10 uM relative to control; details: values are per cent of control; summary of the method: as §2
HOP-62 = test: Growth inhibition of human HOP62 cells at 10 uM relative to control; details: values are per cent of control; summary of the method: as §2
NCI/ADR-RES = test: Growth inhibition of human NCI/ADR-RES cells at 10 uM relative to control; details: values are per cent of control; summary of the method: as §2
SF-268 = test: Growth inhibition of human SF268 cells at 10 uM relative to control; details: values are per cent of control; summary of the method: as §2
SK-MEL-28 = test: Growth inhibition of human SK-MEL-28 cells at 10 uM relative to control; details: values are per cent of control; summary of the method: as §2
HL-60(TB) = test: Growth inhibition of human HL-60(TB) cells at 10 uM relative to control; details: read-out: INH
Summary of the method: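 Single-dose cell line screen run by the NCI (NIH) in its human cancer cell line panel, which includes the leukemia line HL-60(TB). Percent growth inhibition was calculated by comparison with untreated samples.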

MOLT-4 = test: Growth inhibition of human MOLT4 cells at 10 uM relative to control; details: values are per cent of control; summary of the method: as §2
SNB-19 = test: Growth inhibition of human SNB19 cells at 10 uM relative to control; details: values are per cent of control; summary of the method: as §2
MDA-MB-468 = test: Growth inhibition of human MDA-MB-468 cells at 10 uM relative to control; details: values are per cent of control; summary of the method: as §2
Melanoma cell = test: cells; details: Homo sapiens
PC-3 = test: Growth inhibition of human PC3 cells at 10 uM relative to control; details: values are per cent of control; summary of the method: as §2
Leukemia cell = test: cells; details: Homo sapiens
UO-31 = test: Growth inhibition of human UO31 cells at 10 uM relative to control; details: values are per cent of control; summary of the method: as §1
UACC-257 = test: Growth inhibition of human UACC257 cells at 10 uM relative to control; details: values are per cent of control; summary of the method: as §1
NCI-H322M = test: Growth inhibition of human NCI-H322M cells at 10 uM relative to control; details: values are per cent of control; summary of the method: as §2
HOP-92 = test: Growth inhibition of human HOP92 cells at 10 uM relative to control; details: values are per cent of control; summary of the method: as §2
OVCAR-5 = test: Growth inhibition of human OVCAR5 cells at 10 uM relative to control; details: values are per cent of control; summary of the method: as §2
A549 = test: Growth inhibition of human A549 cells at 10 uM relative to control; details: values are per cent of control; summary of the method: as §2
SF-539 = test: Growth inhibition of human SF539 cells at 10 uM relative to control; details: values are per cent of control; summary of the method: as §2
K562 = test: Growth inhibition of human K562 cells at 10 uM relative to control; details: values are per cent of control; summary of the method: as §2
NCI-H460 = test: Growth inhibition of human NCI-H460 cells at 10 uM relative to control; details: values are per cent of control; summary of the method: as §2

O=C(/C=C/c1cn(CC(=O)Nc2ccccc2)nn1)NO
growth, % of control at 10 µM (SW-620): 91.5% | inhibition at 10 µM (cells [1]): 89% | growth, % of control at 10 µM (MDA-MB-231): 104% | growth, % of control at 10 µM (NCI-H226): 94.1% | growth, % of control at 10 µM (KM12): 76% | growth, % of control at 10 µM (HCT-15): 105% | growth, % of control at 10 µM (HT-29): 51.9% | growth, % of control at 10 µM (NCI-H23): 82.8% | growth, % of control at 10 µM (SF-295): 81.3% | growth, % of control at 10 µM [2]: 84.2% | inhibition at 10 µM (cells [3]): 74% | growth, % of control at 10 µM (MDA-MB-435): 63.4% | growth, % of control at 10 µM (HCT-116): 55.3% | growth percent at 10 µM (cells [4]): 90% | growth, % of control at 10 µM (Malme-3M): 21.4% | growth, % of control at 10 µM [5]: 64.2% | growth, % of control at 10 µM (NCI-H522): 41% | growth, % of control at 10 µM (CAKI-1): 81.7% | growth, % of control at 10 µM (M14): 60% | growth, % of control at 10 µM (OVCAR-4): 83.7% | growth, % of control at 10 µM (786-0): 69.5% | growth, % of control at 10 µM (SN12C): 89% | growth, % of control at 10 µM (COLO 205): 117% | growth, % of control at 10 µM (CCRF-CEM): 57.1% | inhibition at 10 µM (cells [6]): 68% | growth, % of control at 10 µM (SK-MEL-2): 51.1% | growth, % of control at 10 µM (HCC 2998): 83.5% | growth, % of control at 10 µM (SK-OV-3): 79.5% | growth, % of control at 10 µM (EKVX): 70.5% | growth percent at 10 µM (cells [7]): 71% | growth, % of control at 10 µM (OVCAR-8): 51.9% | growth, % of control at 10 µM (MCF7): 95.8% | growth, % of control at 10 µM (BT-549): 83.6% | growth, % of control at 10 µM (U-251): 86.6% | growth, % of control at 10 µM (T47D): 56.6% | growth, % of control at 10 µM (UACC-62): 70.8% | growth, % of control at 10 µM (SNB-75): 88.5% | growth, % of control at 10 µM (DU-145): 87.8% | growth, % of control at 10 µM (A498): 105% | growth, % of control at 10 µM (LOX IMVI): 95.4% | growth, % of control at 10 µM (IGROV-1): 86.4% | growth, % of control at 10 µM (TK-10): 101% | growth, % of control at 10 µM (ACHN): 113% | growth, % of control at 10 µM (HOP-62): 43.1% | growth, % of control at 10 µM (NCI/ADR-RES): 13.4% | growth, % of control at 10 µM (SF-268): 66.8% | growth, % of control at 10 µM (SK-MEL-28): 93.4% | growth, % of control at 10 µM (HL-60(TB)): 153% | growth, % of control at 10 µM (MOLT-4): 62.2% | growth, % of control at 10 µM (SNB-19): 105% | growth, % of control at 10 µM (MDA-MB-468): 64.2% | inhibition at 10 µM (Melanoma cell): 69% | growth, % of control at 10 µM (PC-3): 79.7% | inhibition at 10 µM (Leukemia cell): 84% | growth, % of control at 10 µM (UO-31): 74% | growth, % of control at 10 µM (UACC-257): 54.4% | growth, % of control at 10 µM (NCI-H322M): 41.8% | growth, % of control at 10 µM (HOP-92): 67.8% | growth, % of control at 10 µM (OVCAR-5): 79% | growth, % of control at 10 µM (A549): 91.2% | growth, % of control at 10 µM (SF-539): 107% | growth, % of control at 10 µM (K562): 86% | growth, % of control at 10 µM (NCI-H460): 86.1%

— ChEMBL document CHEMBL1140227, “Histone deacetylase inhibitors through click chemistry” (J Med Chem, 2008)
